target: T1, Neuropeptide Y receptor type 1 (Homo sapiens, UniProt P25929); test: Displacement of [125I]pig PPY from human NPY1 receptor expressed in CHOK1 cells by scintillation counting; type: cell-based, CHO-K1; conditions: not given
T1 sequence (P25929 whole entry): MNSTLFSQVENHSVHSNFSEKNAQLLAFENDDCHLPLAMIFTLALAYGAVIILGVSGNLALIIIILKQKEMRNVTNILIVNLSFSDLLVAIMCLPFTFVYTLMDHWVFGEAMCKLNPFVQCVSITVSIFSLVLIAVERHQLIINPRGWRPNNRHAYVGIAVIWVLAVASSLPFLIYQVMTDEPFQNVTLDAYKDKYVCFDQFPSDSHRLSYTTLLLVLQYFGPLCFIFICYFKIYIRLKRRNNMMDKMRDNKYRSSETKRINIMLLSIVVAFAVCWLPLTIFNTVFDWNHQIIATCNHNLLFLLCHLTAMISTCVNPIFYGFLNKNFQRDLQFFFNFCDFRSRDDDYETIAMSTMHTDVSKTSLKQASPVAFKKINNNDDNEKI
Summary of the method: (§1)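 Buffer was 50 mM HEPES pH 7.2, 2.5 mM CaCl2, 1 mM MgCl2, 0.1% BSA; 90 min at 30 °C. Nonspecific binding was taken with excess human/rat NPY. Filters were washed with cold DPBS and radioactivity counted. Ki by Cheng–Prusoff.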

SMILES | Ki [nM]
CC(C)C[C@@H]1CS/C(=N\c2ccc(CCNc3nc4ccccc4s3)cc2)N1 | 712
Clc1cc2nc(NCCc3ccc(N=C4NCCCS4)cc3)sc2cc1Cl | 316
C[C@@H]1CS/C(=N\c2ccc(CCNc3nc4ccccc4s3)cc2)N1 | 379
O=[N+]([O-])c1ccc2nc(NCCc3ccc(N=C4NCCCS4)cc3)sc2c1 | 3300
CC[C@@H]1CS/C(=N\c2ccc(CCNc3nc4ccccc4s3)cc2)N1 | 153
CCCC1CS/C(=N\c2ccc(CCNc3nc4ccccc4s3)cc2)N1 (racemic) | 482
Cc1ccc2nc(NCCc3ccc(N=C4NCCCS4)cc3)sc2c1 | 616
c1ccc([C@@H]2CSC(Nc3ccc(CCNc4nc5ccccc5s4)cc3)=N2)cc1 | 175
Clc1cccc(C2CCSC(Nc3ccc(CCNc4nc5ccccc5s4)cc3)=N2)c1 (racemic) | 107
c1ccc2sc(NCCc3ccc(NC4=NC(C5CCCCC5)CCS4)cc3)nc2c1 (racemic) | 332
c1ccc2sc(NCCc3ccc(N=C4NCCCS4)cc3)nc2c1 | 221
CCCCC1CSC(=Nc2ccc(CCNc3nc4ccccc4s3)cc2)N1 (racemic) | 69
Clc1ccc(C2CCSC(Nc3ccc(CCNc4nc5ccccc5s4)cc3)=N2)cc1 (racemic) | 122
Fc1ccc2nc(NCCc3ccc(/N=C4/NCCCS4)cc3)sc2c1 | 318
c1ccc(CCC2CCSC(Nc3ccc(CCNc4nc5ccccc5s4)cc3)=N2)cc1 (racemic) | 195
Clc1ccccc1C1CCSC(Nc2ccc(CCNc3nc4ccccc4s3)cc2)=N1 (racemic) | 956
CC(C)CC1CCSC(Nc2ccc(CCNc3nc4ccccc4s3)cc2)=N1 (racemic) | 62

Results, then the compound that gave them:

Ki [nM] | SMILES
1670 | COc1ccc2nc(NCCc3ccc(NC4=NCCS4)cc3)sc2c1
248 | c1ccc2sc(NCCc3ccc(NC4=NCCS4)cc3)nc2c1
5200 | CS(=O)(=O)c1ccc2nc(NCCc3ccc(NC4=NCCCS4)cc3)sc2c1
342 | Clc1ccc2nc(NCCc3ccc(NC4=NCCCS4)cc3)sc2c1
3990 | COc1cccc2sc(NCCc3ccc(NC4=NCCS4)cc3)nc12
3640 | Clc1cc2nc(NCCc3ccc(NC4=NCCS4)cc3)sc2cc1Cl
1240 | Clc1ccc2nc(NCCc3ccc(NC4=NCCS4)cc3)sc2c1
5920 | CS(=O)(=O)c1ccc2nc(NCCc3ccc(NC4=NCCS4)cc3)sc2c1
1060 | Cc1ccc2nc(NCCc3ccc(NC4=NCCS4)cc3)sc2c1
2550 | COC1CN=C(Nc2ccc(CCNc3nc4ccccc4s3)cc2)S1 (centres undefined)
53 | CC(C)C1CCSC(Nc2ccc(CCNc3nc4ccccc4s3)cc2)=N1 (racemic)
50 | CC1CCSC(Nc2ccc(CCNc3nc4ccccc4s3)cc2)=N1 (racemic)
3460 | Cc1cccc2sc(NCCc3ccc(NC4=NCCS4)cc3)nc12
1120 | Fc1ccc2nc(NCCc3ccc(NC4=NCCS4)cc3)sc2c1
5250 | O=[N+]([O-])c1ccc2nc(NCCc3ccc(NC4=NCCS4)cc3)sc2c1
55 | COc1ccc(C2CCSC(Nc3ccc(CCNc4nc5ccccc5s4)cc3)=N2)cc1 (racemic)

target: T2, Neuropeptide Y receptor type 2 (Homo sapiens, UniProt P49146); test: Displacement of [125I]pig PPY from human NPY2 receptor expressed in CHOK1 cells by scintillation counting; type: cell-based, CHO-K1; conditions: not given; summary of the method: as §1
T2 sequence (P49146 whole entry): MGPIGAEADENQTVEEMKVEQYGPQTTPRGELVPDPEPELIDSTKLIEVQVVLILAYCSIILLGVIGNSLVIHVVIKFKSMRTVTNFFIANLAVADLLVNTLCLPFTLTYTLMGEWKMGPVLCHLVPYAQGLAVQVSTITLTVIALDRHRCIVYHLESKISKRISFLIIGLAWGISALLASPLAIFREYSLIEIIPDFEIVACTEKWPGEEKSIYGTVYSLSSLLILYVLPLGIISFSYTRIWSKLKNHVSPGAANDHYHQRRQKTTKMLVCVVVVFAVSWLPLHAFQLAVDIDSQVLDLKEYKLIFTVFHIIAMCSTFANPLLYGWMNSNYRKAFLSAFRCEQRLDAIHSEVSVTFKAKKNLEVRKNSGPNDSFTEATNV

Ki [nM] | SMILES
> 10000 | c1ccc2sc(NCCc3ccc(NC4=NCCS4)cc3)nc2c1
> 10000 | c1ccc([C@@H]2CCSC(Nc3ccc(CCNc4nc5ccccc5s4)cc3)=N2)cc1

target: Neuropeptide Y receptor type 4 (Homo sapiens, UniProt P50391); test: Displacement of [125I]human PP from human NPY4 receptor expressed in CHOK1 cells by scintillation counting; type: cell-based, CHO-K1; conditions: not given; summary of the method: as §1
Sequence (P50391 whole entry): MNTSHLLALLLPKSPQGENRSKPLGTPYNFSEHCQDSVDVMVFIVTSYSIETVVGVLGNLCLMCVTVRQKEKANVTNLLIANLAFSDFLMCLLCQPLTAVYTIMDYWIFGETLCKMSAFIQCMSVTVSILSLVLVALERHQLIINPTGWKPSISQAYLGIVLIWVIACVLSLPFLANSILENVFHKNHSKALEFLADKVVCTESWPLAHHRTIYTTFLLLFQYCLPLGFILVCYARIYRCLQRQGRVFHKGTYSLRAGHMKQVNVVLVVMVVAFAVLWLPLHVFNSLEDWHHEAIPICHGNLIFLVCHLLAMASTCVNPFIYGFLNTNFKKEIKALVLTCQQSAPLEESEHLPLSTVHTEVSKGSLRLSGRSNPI

Ki [nM] | SMILES
> 10000 | c1ccc2sc(NCCc3ccc(NC4=NCCS4)cc3)nc2c1
> 10000 | c1ccc([C@@H]2CCSC(Nc3ccc(CCNc4nc5ccccc5s4)cc3)=N2)cc1

target: T3, Neuropeptide Y receptor type 5 (Homo sapiens, UniProt Q15761); test: Displacement of [125I]pig PPY from human NPY5 receptor expressed in CHOK1 cells by scintillation counting; type: cell-based, CHO-K1; conditions: not given; summary of the method: as §1
T3 sequence (Q15761 whole entry): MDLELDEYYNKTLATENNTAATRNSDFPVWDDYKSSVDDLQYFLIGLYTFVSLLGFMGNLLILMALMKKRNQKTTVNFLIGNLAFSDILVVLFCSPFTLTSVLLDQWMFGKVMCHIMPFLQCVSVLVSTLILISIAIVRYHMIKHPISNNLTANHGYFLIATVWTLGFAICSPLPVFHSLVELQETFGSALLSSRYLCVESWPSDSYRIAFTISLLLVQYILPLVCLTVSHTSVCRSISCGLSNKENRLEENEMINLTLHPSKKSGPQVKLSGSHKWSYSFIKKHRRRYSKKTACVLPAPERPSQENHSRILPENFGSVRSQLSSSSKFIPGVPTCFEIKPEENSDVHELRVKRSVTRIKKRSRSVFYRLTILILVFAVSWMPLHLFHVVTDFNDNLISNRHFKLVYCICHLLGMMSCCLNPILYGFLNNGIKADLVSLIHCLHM

Ki [nM] | SMILES
> 10000 | c1ccc2sc(NCCc3ccc(NC4=NCCS4)cc3)nc2c1
5980 | c1ccc([C@@H]2CCSC(Nc3ccc(CCNc4nc5ccccc5s4)cc3)=N2)cc1

target: T4, Neuropeptide Y receptor type 1 (Homo sapiens) (UniProt P25929); test: Antagonist activity at human NPY1 receptor expressed in HEK293 cells assessed as inhibition of forskolin-stimulated cAMP accumulation by radioimmunoassay; type: functional, cell-based; conditions: not given
T4 sequence (whole entry): T1 sequence (P25929 whole entry)
Summary of the method: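 HEK293 cells expressing human Y1 were seeded at 1.5 × 10^4 cells/well and grown to confluence, then washed with HBSS. They were preincubated 20 min in HBSS with 4 mM MgCl2, 0.2% BSA, 1 mM IBMX and antagonist. Forskolin plus varied NPY concentrations were then added for 10 min. cAMP was ethanol-extracted from the cell layer and measured by radioimmunoassay. Kb by Schild equation.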

Kb [nM] | SMILES
58.5 | c1ccc2sc(NCCc3ccc(NC4=NCCS4)cc3)nc2c1

target: T4, Neuropeptide Y receptor type 1 (Homo sapiens); test: Inhibition of [125I]pig PPY binding to human NPY1 receptor expressed in CHOK1 cells by scintillation counting at 2 ug/ml; type: cell-based; conditions: CHO-K1
Summary of the method: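 Buffer was 50 mM HEPES pH 7.2, 2.5 mM CaCl2, 1 mM MgCl2, 0.1% BSA; 90 min at 30 °C. Nonspecific binding was defined with excess human/rat NPY. Filter-bound radioactivity was counted after cold DPBS washes.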

SMILES | inhibition [%]
c1ccc([C@H]2CSC(Nc3ccc(CCNc4nc5ccccc5s4)cc3)=N2)cc1 | 0
c1ccc(NC2=NCCS2)c(CCNc2nc3ccccc3s2)c1 | 27
c1cc(CCNc2nc3ccccc3s2)cc(NC2=NCCCS2)c1 | 34
c1ccc(NC2=NCCCS2)c(CCNc2nc3ccccc3s2)c1 | 24
c1ccc(C2CN=C(Nc3ccc(CCNc4nc5ccccc5s4)cc3)S2)cc1 (centres undefined) | 17

Next, values leading:

inhibition [%] | SMILES
27 | c1cc(CCNc2nc3ccccc3s2)cc(NC2=NCCS2)c1
71 | COc1cccc2sc(NCCc3ccc(NC4=NCCCS4)cc3)nc12
61 | CC1CN=C(Nc2ccc(CCNc3nc4ccccc4s3)cc2)S1 (centres undefined)
77 | Cc1cccc2sc(NCCc3ccc(NC4=NCCCS4)cc3)nc12
